# ChEMBL document CHEMBL1128449, “Novel 4'-substituted and 4',4"-disubstituted 3 alpha-(diphenylmethoxy)tropane analogs as potent and selective dopamine uptake inhibitors” (J Med Chem, 1995)
# Assays:
# [1] = target: Sodium-dependent serotonin transporter (Rattus norvegicus) (UniProt P31652); test: Inhibition of [3H]citalopram binding at rat serotonin transporter; 10 uM
# Summary of the method: (§1)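 Contract-lab radioligand displacement, percent inhibition at 10 μM test compound; 5HTT used [³H]citalopram at 0.7 nM final, NET used [³H]desmethylimipramine at 3.0 nM final.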
# [2] = target: T1, Sodium-dependent dopamine transporter (Rattus norvegicus, UniProt P23977); test: Affinity for rat dopamine transporter using [3H]WIN-35428 displacement.
# Summary of the method: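 Rat caudate putamen (male Sprague–Dawley, 200–250 g) homogenised in ice-cold modified Krebs-HEPES, pH 7.4, washed and used fresh (0.5% w/v). Filtration, scintillation counting. Ki from nonlinear least-squares fitting of three independent experiments, F test model selection.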
# [3] = target: Norepinephrine transporter (Rattus norvegicus) (UniProt Q9WTR4); test: Inhibition of [3H]desmethylimipramine binding at rat norepinephrine transporter; 10 uM; summary of the method: as §1
# [4] = target: T1, Sodium-dependent dopamine transporter; test: Inhibition of [3H]dopamine uptake in rat caudate putamen.; assay type: functional, tissue-based
# [5] = target: T2, Muscarinic acetylcholine receptor M1 (Rattus norvegicus, UniProt P08482); test: Affinity for rat M1 acetylcholine receptor using [3H]pirenzepine displacement.
# T2 sequence (P08482 whole entry): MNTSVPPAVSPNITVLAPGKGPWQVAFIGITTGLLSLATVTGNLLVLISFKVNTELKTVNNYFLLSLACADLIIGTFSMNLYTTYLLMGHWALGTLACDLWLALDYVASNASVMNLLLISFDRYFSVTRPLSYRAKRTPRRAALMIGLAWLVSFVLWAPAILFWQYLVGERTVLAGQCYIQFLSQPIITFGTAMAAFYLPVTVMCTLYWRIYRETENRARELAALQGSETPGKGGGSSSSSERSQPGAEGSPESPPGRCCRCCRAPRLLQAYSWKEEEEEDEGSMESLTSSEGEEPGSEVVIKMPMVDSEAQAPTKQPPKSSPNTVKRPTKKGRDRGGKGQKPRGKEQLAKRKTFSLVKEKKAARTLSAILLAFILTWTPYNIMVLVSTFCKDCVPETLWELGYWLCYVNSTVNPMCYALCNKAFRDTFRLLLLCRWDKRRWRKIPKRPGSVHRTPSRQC
# [6] = target: T3, Muscarinic acetylcholine receptor M2 (Rattus norvegicus, UniProt P10980); test: Affinity for rat M2 acetylcholine receptor using [3H]-AF DX 384 displacement.
# T3 sequence (P10980 whole entry): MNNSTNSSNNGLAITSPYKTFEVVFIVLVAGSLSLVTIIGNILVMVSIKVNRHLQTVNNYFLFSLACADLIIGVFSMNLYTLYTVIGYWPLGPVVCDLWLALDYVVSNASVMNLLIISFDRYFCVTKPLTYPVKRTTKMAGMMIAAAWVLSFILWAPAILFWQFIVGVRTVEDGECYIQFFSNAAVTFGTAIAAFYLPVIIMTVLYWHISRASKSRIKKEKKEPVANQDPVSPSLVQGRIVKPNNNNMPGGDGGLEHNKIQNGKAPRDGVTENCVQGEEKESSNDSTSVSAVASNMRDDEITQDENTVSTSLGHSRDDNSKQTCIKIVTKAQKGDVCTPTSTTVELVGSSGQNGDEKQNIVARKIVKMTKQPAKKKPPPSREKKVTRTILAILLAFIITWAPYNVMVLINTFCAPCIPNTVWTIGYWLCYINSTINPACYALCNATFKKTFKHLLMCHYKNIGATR
# Sodium-dependent serotonin transporter (Rattus norvegicus), sequence (P31652 whole entry): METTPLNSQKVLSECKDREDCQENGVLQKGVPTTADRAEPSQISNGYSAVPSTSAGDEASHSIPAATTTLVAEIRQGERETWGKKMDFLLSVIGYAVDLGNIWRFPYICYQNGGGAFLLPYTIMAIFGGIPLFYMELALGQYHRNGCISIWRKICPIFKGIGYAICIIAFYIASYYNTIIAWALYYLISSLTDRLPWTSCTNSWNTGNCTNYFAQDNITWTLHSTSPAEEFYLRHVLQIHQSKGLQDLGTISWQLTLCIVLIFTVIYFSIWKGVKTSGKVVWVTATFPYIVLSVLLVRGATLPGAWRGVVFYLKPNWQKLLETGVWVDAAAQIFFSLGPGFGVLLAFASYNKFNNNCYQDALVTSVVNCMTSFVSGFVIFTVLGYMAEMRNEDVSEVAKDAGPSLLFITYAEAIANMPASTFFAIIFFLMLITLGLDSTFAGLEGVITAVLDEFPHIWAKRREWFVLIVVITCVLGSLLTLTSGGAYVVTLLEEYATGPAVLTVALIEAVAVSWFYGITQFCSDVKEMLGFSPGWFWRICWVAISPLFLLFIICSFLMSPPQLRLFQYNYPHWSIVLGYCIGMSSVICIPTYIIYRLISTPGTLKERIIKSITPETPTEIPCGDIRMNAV
# Norepinephrine transporter (Rattus norvegicus), sequence (Q9WTR4 as listed by the source): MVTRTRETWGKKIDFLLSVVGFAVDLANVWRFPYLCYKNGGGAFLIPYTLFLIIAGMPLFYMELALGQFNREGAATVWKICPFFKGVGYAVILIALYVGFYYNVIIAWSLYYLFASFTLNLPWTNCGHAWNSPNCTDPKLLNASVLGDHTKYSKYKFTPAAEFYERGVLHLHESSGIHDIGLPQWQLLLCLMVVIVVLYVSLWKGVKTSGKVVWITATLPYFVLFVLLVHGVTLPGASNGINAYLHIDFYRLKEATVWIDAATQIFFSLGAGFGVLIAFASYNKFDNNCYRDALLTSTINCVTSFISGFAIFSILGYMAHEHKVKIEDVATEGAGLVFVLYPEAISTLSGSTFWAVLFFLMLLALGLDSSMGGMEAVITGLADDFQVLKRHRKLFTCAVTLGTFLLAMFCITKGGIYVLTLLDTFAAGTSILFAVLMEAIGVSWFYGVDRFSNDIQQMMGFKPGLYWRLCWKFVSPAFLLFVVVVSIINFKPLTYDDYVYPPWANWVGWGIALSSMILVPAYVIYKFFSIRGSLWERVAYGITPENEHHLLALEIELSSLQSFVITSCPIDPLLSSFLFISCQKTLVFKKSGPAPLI
# T1 sequence (P23977 whole entry): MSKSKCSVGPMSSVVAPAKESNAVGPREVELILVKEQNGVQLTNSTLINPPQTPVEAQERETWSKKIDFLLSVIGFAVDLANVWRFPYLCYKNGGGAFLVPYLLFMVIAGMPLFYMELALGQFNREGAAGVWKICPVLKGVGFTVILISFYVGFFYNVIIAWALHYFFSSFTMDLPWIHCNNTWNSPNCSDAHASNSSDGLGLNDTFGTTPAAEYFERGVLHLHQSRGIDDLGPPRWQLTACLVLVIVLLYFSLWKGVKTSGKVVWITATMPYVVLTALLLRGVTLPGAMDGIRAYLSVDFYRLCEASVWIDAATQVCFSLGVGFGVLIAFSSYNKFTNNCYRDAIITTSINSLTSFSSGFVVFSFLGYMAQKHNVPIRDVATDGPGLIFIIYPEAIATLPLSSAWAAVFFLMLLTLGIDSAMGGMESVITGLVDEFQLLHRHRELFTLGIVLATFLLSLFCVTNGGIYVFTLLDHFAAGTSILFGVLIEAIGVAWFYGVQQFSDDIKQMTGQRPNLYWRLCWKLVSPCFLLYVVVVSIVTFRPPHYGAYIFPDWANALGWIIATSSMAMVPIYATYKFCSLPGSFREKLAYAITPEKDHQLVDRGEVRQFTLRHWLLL
SMILES,inhibition [1] [%],Ki [2] [nM],inhibition [3] [%],IC50 [4] [nM],Ki [5] [nM],Ki [6] [nM]
CN1[C@@H]2CC[C@H]1C[C@@H](OC(c1ccccc1)c1ccc(Cl)c(Cl)c1)C2 (stereo partly drawn),66.2,21.1,56.5,47,–,–
CN1[C@@H]2CC[C@H]1C[C@@H](OC(c1ccccc1)c1ccc([N+](=O)[O-])cc1)C2 (stereo partly drawn),54,–,29,219,–,–
CN1C2CCC1CC(OC(c1ccccc1)c1ccc(Cl)cc1)C2 (stereo in doubt; 10) [listing 1 of 2 here],37.2,–,27.9,–,–,–
CN1[C@@H]2CC[C@H]1C[C@@H](OC(c1ccc(Cl)cc1)c1ccc(Cl)cc1)C2,54,–,> 43,–,–,–
CCc1ccc(C(O[C@H]2C[C@H]3CC[C@@H](C2)N3C)c2ccccc2)cc1 (stereo partly drawn),42.7,–,32.7,984,–,–
Cc1ccc(C(O[C@H]2C[C@H]3CC[C@@H](C2)N3C)c2ccccc2)cc1 (stereo partly drawn),35.4,–,31.8,512,–,–
CN1[C@@H]2CC[C@H]1C[C@@H](OC(c1ccccc1)c1ccc(C#N)cc1)C2 (stereo partly drawn),40,–,16,222,–,–
CN1[C@@H]2CC[C@H]1C[C@@H](OC(c1ccccc1)c1ccc(Br)cc1)C2 (stereo partly drawn),39,–,37,29,–,–
CN1C2CCC1CC(OC(c1ccc(F)cc1)c1ccc(F)cc1)C2 (stereo not drawn),62,–,30,–,–,–
CN1C2CCC1CC(OC(c1ccccc1)c1ccc(Cl)cc1)C2 (stereo in doubt; 10) [listing 2 of 2 here],–,–,–,3520,4.1,87.4
CN1[C@@H]2CC[C@H]1C[C@@H](OC(c1ccccc1)c1ccc(O)cc1)C2 (stereo partly drawn),23.3,–,27.3,677,–,–
CN1[C@@H]2CC[C@H]1C[C@@H](OC(c1ccccc1)c1ccc(F)cc1)C2 (stereo partly drawn),35.2,–,37.9,–,–,–
CN1[C@@H]2CC[C@H]1C[C@@H](OC(c1ccc(F)cc1)c1ccc(Cl)c(Cl)c1)C2 (stereo partly drawn),80.3,–,> 57.8,24,–,–
CN1[C@@H]2CC[C@H]1C[C@@H](OC(c1ccc(Br)cc1)c1ccc(Br)cc1)C2,41,–,41.1,34,70.8,–
COc1ccc(C(O[C@H]2C[C@H]3CC[C@@H](C2)N3C)c2ccc(OC)cc2)cc1,31,2000,34,2880,–,–
CN1[C@@H]2CC[C@H]1C[C@@H](OC(c1ccccc1)c1ccc(C(C)(C)C)cc1)C2 (stereo partly drawn),24.7,–,37.6,4460,–,–
CN1C2CCC1CC(OC(c1ccccc1)c1ccc(Cl)cc1)C2 (stereo in doubt; 7a) [listing 1 of 2 here],34,–,32,–,–,–
CN1[C@@H]2CC[C@H]1C[C@@H](OC(c1ccccc1)c1ccc(C(F)(F)F)cc1)C2 (stereo partly drawn),49.1,–,34.6,2150,–,–
CN1C2CCC1CC(OC(c1ccccc1)c1ccc(Cl)cc1)C2 (stereo in doubt; 7a) [listing 2 of 2 here],–,30,–,115,3.6,36.6
COc1ccc(C(O[C@H]2C[C@H]3CC[C@@H](C2)N3C)c2ccccc2)cc1 (stereo partly drawn),30.5,78.4,30.9,468,–,–
Cc1ccc(C(O[C@H]2C[C@H]3CC[C@@H](C2)N3C)c2ccc(C)cc2)cc1,35.5,–,35.1,2540,–,–
